Experiment [1] addresses T1, Peroxisome proliferator-activated receptor gamma (Homo sapiens) (UniProt P37231).
T1 sequence (whole entry): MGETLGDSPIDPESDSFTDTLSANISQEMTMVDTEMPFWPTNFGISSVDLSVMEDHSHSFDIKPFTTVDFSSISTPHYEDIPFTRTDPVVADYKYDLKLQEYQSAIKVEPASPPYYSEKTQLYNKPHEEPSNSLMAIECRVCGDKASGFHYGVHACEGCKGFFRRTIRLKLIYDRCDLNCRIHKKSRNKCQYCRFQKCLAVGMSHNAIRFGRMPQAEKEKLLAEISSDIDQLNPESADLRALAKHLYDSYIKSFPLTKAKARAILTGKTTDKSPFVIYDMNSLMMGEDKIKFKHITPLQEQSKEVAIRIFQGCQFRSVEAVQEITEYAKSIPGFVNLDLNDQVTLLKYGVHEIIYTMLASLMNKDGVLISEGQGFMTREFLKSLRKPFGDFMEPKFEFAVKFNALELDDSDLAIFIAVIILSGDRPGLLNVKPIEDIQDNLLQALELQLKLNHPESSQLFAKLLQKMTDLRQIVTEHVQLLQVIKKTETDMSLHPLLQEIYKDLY
As to the kind of experiment: Agonist activity at human PPARgamma transfected in HEK293 cells assessed as relative luciferase unit at 50 uM measured after 16 hrs by luciferase reporter gene assay. The experiment is classed as cell-based. The following applies: filed as agonist. In a few lines:
(§1)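 GAL4-hPPAR (α or γ) plus UAS-luciferase and β-galactosidase transiently co-transfected into HEK293 cells, then treated with 50 μM compound for 16 h. RLU = luciferase/β-galactosidase × time, vehicle (DMSO) set to 1. Mean ± SD, N = 3; one-way ANOVA with Holm–Šidák vs vehicle.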
On the technique in general: In a reporter assay the amount or activity of a reporter protein is the signal.

The target of experiment [2] is T2, Peroxisome proliferator-activated receptor alpha (Homo sapiens) (UniProt Q07869).
T2 sequence (whole entry): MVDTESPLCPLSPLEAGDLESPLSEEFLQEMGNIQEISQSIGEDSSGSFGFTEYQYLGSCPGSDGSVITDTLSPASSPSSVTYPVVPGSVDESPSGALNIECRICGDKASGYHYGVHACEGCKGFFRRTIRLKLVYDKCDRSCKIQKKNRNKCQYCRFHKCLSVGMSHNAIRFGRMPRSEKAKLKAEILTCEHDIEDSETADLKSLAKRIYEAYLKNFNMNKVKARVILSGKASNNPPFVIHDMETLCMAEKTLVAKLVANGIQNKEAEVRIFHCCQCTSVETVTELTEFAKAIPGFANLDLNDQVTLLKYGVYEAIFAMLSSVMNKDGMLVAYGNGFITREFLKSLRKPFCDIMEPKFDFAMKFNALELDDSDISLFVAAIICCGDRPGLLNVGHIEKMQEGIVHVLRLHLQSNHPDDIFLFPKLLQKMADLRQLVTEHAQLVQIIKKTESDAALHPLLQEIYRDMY
Kind of experiment: Agonist activity at human PPARalpha expressed in HEK293 cells assessed as maximal activity by luciferase/beta-galactosidase reporter gene assay relative to GW7647. The experiment is classed as cell-based. In a few lines:
(§2)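 HEK293 cells in charcoal-stripped FBS, calcium phosphate co-transfected with GAL4-hPPAR LBD fusion, UAS-luciferase and β-galactosidase. Ligand added 6–8 h post transfection, full dose–response, harvested 14–16 h later. Luciferase normalized to β-galactosidase.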

Experiment [3] deals with T3, Peroxisome proliferator-activated receptor gamma (Mus musculus) (UniProt P37238).
T3 sequence (whole entry): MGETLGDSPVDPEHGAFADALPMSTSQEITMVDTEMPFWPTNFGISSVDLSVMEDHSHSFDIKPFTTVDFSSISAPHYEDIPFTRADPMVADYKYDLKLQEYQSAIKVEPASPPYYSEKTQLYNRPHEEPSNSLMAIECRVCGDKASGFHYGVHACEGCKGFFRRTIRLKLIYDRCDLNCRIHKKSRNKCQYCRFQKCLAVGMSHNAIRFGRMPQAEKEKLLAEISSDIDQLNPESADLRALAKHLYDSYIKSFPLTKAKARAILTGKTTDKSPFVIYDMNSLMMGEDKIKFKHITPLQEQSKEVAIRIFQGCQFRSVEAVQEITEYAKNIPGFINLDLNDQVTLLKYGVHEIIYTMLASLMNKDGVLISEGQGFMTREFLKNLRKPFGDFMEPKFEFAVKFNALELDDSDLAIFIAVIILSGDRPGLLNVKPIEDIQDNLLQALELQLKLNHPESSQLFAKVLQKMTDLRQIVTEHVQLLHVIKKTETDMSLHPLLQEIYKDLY
As to the kind of experiment: Agonist activity at human PPARgamma in mouse 3T3-L1 cells assessed as induction of Adipoq-mRNA expression at 25 uM incubated for 11 days by quantitative real-time PCR analysis. The following applies: filed as agonist, time 11.0 day. On the technique in general: Real-time PCR tracks product formation cycle by cycle.

Experiment [4] concerns the target T3, Peroxisome proliferator-activated receptor gamma (Mus musculus). As to the kind of experiment: Agonist activity at human PPARgamma in mouse 3T3-L1 cells assessed as induction of Glut4 mRNA expression at 25 uM incubated for 11 days by quantitative real-time PCR analysis. To be noted: filed as agonist, time 11.0 day.
Experiment [5] deals with T4, Peroxisome proliferator-activated receptor alpha (Mus musculus) (UniProt P23204).
T4 sequence (whole entry): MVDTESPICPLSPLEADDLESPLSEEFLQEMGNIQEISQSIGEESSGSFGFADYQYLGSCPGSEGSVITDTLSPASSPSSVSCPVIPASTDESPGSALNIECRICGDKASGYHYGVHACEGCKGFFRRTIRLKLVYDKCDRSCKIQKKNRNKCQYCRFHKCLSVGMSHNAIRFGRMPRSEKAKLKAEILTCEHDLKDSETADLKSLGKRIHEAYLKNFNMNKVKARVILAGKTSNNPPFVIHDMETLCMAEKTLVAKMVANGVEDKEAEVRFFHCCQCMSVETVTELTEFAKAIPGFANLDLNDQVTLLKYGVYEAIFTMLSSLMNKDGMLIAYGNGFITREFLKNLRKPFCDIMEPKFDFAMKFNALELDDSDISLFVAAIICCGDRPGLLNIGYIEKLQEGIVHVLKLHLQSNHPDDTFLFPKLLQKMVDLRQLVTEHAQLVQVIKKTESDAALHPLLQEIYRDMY
Kind of experiment: Agonist activity at human PPARalpha in mouse hepatocytes assessed as induction of Pdk4 mRNA expression at 50 uM incubated for 16 hrs by quantitative real-time PCR analysis. The experiment is classed as cell-based. To be noted: Hepatocyte, filed as agonist. In a few lines:
(§3)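 Collagenase-perfused mouse primary hepatocytes from WT mice, plated 2 h in attachment medium, overnight in M199 with 5% charcoal-stripped FBS and 1 nM insulin. Treated next day in serum-free M199 with 50 μM compound for 16 h. RNA qPCR (SYBR Green), comparative Ct method.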

For experiment [6], the target named is T2, Peroxisome proliferator-activated receptor alpha (Homo sapiens). Kind of experiment: Agonist activity at human PPARalpha transfected in HEK293 cells assessed as relative luciferase unit at 50 uM measured after 16 hrs by luciferase reporter gene assay. In kind it is cell-based. The following applies: filed as agonist. In a few lines: as §1
Experiment [7] deals with T4, Peroxisome proliferator-activated receptor alpha (Mus musculus). As to the kind of experiment: Agonist activity at human PPARalpha in mouse hepatocytes assessed as induction of fabp1 mRNA expression at 50 uM incubated for 16 hrs by quantitative real-time PCR analysis. The experiment is classed as cell-based. To be noted: Hepatocyte, filed as agonist. In a few lines: as §3

Experiment [8] has the same target. As to the kind of experiment: Agonist activity at human PPARalpha in mouse hepatocytes assessed as induction of cd36 mRNA expression at 50 uM incubated for 16 hrs by quantitative real-time PCR analysis. In kind it is cell-based. The following applies: Hepatocyte, filed as agonist. In a few lines:
as §3

The target in experiment [9] is T5, Peroxisome proliferator-activated receptor delta (Homo sapiens) (UniProt Q03181).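 Further: reporter gene assay with luciferase read-out normalized to beta-galactosidase, measuring agonist activation of PPARδ expressed in HEK293 cells.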
T5 sequence (whole entry): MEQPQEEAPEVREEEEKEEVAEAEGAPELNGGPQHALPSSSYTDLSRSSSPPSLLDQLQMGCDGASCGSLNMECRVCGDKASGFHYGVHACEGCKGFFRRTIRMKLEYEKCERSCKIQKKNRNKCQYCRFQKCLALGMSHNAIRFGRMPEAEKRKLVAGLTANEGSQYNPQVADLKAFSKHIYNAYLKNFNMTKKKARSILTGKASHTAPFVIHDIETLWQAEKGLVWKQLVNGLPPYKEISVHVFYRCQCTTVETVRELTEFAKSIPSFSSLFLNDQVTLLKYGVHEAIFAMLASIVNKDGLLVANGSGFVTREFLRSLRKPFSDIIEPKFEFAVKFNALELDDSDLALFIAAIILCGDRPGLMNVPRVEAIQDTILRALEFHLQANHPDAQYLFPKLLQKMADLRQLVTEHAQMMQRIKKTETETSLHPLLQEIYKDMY
To be noted: HEK293, filed as agonist.

Experiment [10] has as its target T6, Peroxisome proliferator-activated receptor alpha (Homo sapiens, UniProt Q07869).
T6 sequence (Q07869 whole entry): T2 sequence (whole entry)
Kind of experiment: Agonist activity at human PPARalpha expressed in HEK293 cells by luciferase/beta-galactosidase reporter gene assay. The experiment is classed as cell-based. In a few lines: as §2

Experiment [11] has as its target T7, Peroxisome proliferator-activated receptor gamma (Homo sapiens, UniProt P37231).
T7 sequence (P37231 whole entry): T1 sequence (whole entry)
Kind of experiment: Agonist activity at human PPARgamma expressed in HEK293 cells by luciferase/beta-galactosidase reporter gene assay. In kind it is cell-based. In a few lines: as §2

Experiment [12] relates to Danio rerio. Kind of experiment: In vivo agonist activity at human GFP-tagged PPARalpha in transgenic zebrafish assessed as increase in GFP expression in heart at 5 uM measured after 14 hrs by microscopy.
The subject of experiment [13] is Danio rerio. As to the kind of experiment: In vivo agonist activity at human GFP-tagged PPARalpha in transgenic zebrafish assessed as increase in GFP expression in CNS at 5 uM measured after 14 hrs by microscopy.
The test system of experiment [14] is Danio rerio. As to the kind of experiment: In vivo agonist activity at human GFP-tagged PPARalpha in transgenic zebrafish assessed as increase in GFP expression in muscle at 5 uM measured after 14 hrs by microscopy.
The test system of experiment [15] is Danio rerio. Kind of experiment: In vivo agonist activity at human GFP-tagged PPARalpha in transgenic zebrafish assessed as increase in GFP expression in retina at 5 uM measured after 14 hrs by microscopy.
Experiment [16] relates to Danio rerio. As to the kind of experiment: In vivo agonist activity at human GFP-tagged PPARalpha in transgenic zebrafish assessed as increase in GFP expression in epidermis at 5 uM measured after 14 hrs by microscopy.
Experiment [17] deals with T4, Peroxisome proliferator-activated receptor alpha (Mus musculus). As to the kind of experiment: Agonist activity at human PPARalpha in mouse hepatocytes assessed as induction of Fgf21 mRNA expression at 50 uM incubated for 16 hrs by quantitative real-time PCR analysis. In kind it is cell-based. To be noted: Hepatocyte, filed as agonist. In a few lines:
as §3

Experiment [18] has as its system Danio rerio. Kind of experiment: In vivo agonist activity at human GFP-tagged PPARalpha in transgenic zebrafish assessed as increase in GFP expression in brain at 1.5 uM measured after 14 hrs by microscopy.
Experiment [19] has as its system Danio rerio. As to the kind of experiment: In vivo agonist activity at human GFP-tagged PPARalpha in transgenic zebrafish assessed as increase in GFP expression in yolk sac at 1.5 uM measured after 14 hrs by microscopy.
In experiment [20] the test system is Danio rerio. Kind of experiment: In vivo agonist activity at human GFP-tagged PPARalpha in transgenic zebrafish assessed as increase in GFP expression in muscle at 1.5 uM measured after 14 hrs by microscopy.
Experiment [21] concerns Danio rerio. Kind of experiment: In vivo agonist activity at human GFP-tagged PPARgamma in transgenic zebrafish assessed as increase in GFP expression in muscle at 1 uM measured after 14 days by microscopy. In kind it is functional, organism-based. To be noted: time 14.0 day.
Experiment [22] concerns Danio rerio. Kind of experiment: In vivo agonist activity at human GFP-tagged PPARalpha in transgenic zebrafish assessed as increase in GFP expression in heart at 1.5 uM measured after 14 hrs by microscopy.
For experiment [23], the system named is Danio rerio. Kind of experiment: In vivo agonist activity at human GFP-tagged PPARgamma in transgenic zebrafish assessed as increase in GFP expression in CNS at 1 uM measured after 14 days by microscopy. The following applies: time 14.0 day. In kind it is functional, organism-based.

Active and inactive are the calls of the source. The calls are words filed in the database; no cut-off is given here.

The source of these data is ChEMBL document CHEMBL5154715, “Phenolic Lipids Derived from Cashew Nut Shell Liquid to Treat Metabolic Diseases” (J Med Chem, 2022).

Regarding `CCCCCC/C=C\CCCCCCCc1cccc(OCC(=O)OCC)c1`, the outcome in experiment [1], in experiment [3], in [4], in experiment [5], in experiment [6] and in experiment [7] was Active. Moreover, the result in [8] was Active. In addition, the Emax in experiment [2] turned out to be 30%. Also, the EC50 (as a rule, the midpoint of the concentration-response curve) is 7.1 µM in [9], 4.4 µM in experiment [10] and greater than 50 µM in [11].
For `Cc1cccc(Nc2cc(Cl)nc(SCC(=O)O)n2)c1C`, the outcome in [12], in experiment [13], in [5], in experiment [14], in [7] and in [8] was Active. Further, the result in experiment [15], in experiment [16] and in experiment [17] was Active.
On to `Cc1cc(SCc2sc(-c3ccc(C(F)(F)F)c(F)c3)nc2C)ccc1OCC(=O)O`, for which the outcome in experiment [18], in [19], in experiment [20], in [21], in experiment [22] and in [23] was Active.
